Laboratory results reported in PubChem BioAssay.
Results filed as inconclusive are left out.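 Rule for the calls, unless noted: active = growth inhibition above 25% in both replicates, a cutoff set 3 SD above the mean; inconclusive = above 25% in only one replicate; inactive = the rest.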

What was measured:
[1] = OD615 S. cerevisiae growth inhibition, permissive medium, pilot counter-assay, permissive growth control for S. cerevisiae lifespan shortening project (AID 705); conditions: OD615, 24 h, at 10 µM, stronger effect = higher value
Outline: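 System: S. cerevisiae with engineered DeaD lifespan system / Measured by: absorbance (optical density) at 615 nm / Read-out: reduction in yeast growth (OD615) / Times: 4 h cell pre-growth, 24 h exposure at 30 °C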

[2] = Restrictive medium S. cerevisiae growth inhibition, OD615, pilot screen of yeast lifespan reduction project, restrictive growth control (AID 706;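 active = growth inhibition above a set limit, 3 SD over mean compound inhibition, in both replicates, cut at about 43% in these data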;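 note: modified DeaD lifespan yeast strain shifted to restrictive glucose medium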); conditions: OD615, 48 h, at 10 µM, stronger effect = higher value
Outline: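 System: Engineered S. cerevisiae DeaD strain | Buffer or medium: Glucose-based CSMM-D restrictive medium | Schedule: 4 h pre-incubation, 48 h exposure at 30 °C | Technique: Optical density at 615 nm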

[3] = viability gain of MRP-1-high H69AR cells under doxorubicin, pilot screen, MRP-1 activator project, CellTiter-Glo, duplicate (AID 807;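 active = viability increase at or above a cutoff of the median across tested compounds plus 3 SD, cut at about 8.5% in these data, passing the limit was not always enough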;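 note: compound pretreatment 18-22 h then 72 h combined with doxorubicin; 0% = doxorubicin alone and 100% = vehicle without doxorubicin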); conditions: H69AR viability with doxorubicin, CellTiter-Glo luminescence; at 10 µM; stronger effect = higher value
[4] = growth suppression of beta-catenin knockout HCT116, pilot screen, human colon tumor cells (AID 823;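 active = cell viability at or below a set limit in both duplicate runs, the limit being the all-compound median minus 4 SD, cut at about 23% in these data, passing the limit was not always enough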;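 note: 0% = wells killed by 20 µM Hyamine and 100% = untreated DMSO cell wells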); conditions: CellTiter-Glo, 60 h, at 10 µM, stronger effect = lower value
[5] = growth suppression of PTEN-deleted HCT116, pilot screen, cell-based, HCT116 clonal line, CellTiter-Glo (AID 824;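 active = viability at or below 27.92% in each of two runs, the all-compound median minus 4 SD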;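 note: 0% = 20 µM Hyamine control and 100% = vehicle cell control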); conditions: 60 h, at 10 µM, stronger effect = lower value
[6] = inhibitors of the yeast RAM network, pilot screen, dse1pr::URA3 reporter, 5-FOA selection (AID 869;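 active = inhibition over a set limit, the all-compound mean plus 3 SD, in both replicate runs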;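 note: 0% = DMSO wells with no growth and 100% = 10 µM 1-NA-PP1 with full growth; RAM network block rescues cells from 5-FOA so hits raise OD615 growth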); conditions: S. cerevisiae dse1pr::URA3 5-FOA growth, OD615, 2 d; at 10 µM; stronger effect = higher value; strain carries analog-sensitive mutant Cbk1 kinase
[7] = RAM signaling pathway blockade in yeast – S. cerevisiae, Pdr1DBD-CYC8 efflux-inhibited sensitized strain, primary screen (AID 1298;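 active = RAM network inhibition above 8.4% in each of two replicates, 3 SD over the compound average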;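 note: 0% = DMSO untreated cells without growth and 100% = 10 µM 1-NA-PP1 full growth; higher means more yeast growth rescued from 5-FOA killing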); conditions: S. cerevisiae cbk1-as DSE1-URA3 strain, 5-FOA growth OD615, 2 d; at 50 µM; stronger effect = higher value

CC(C)CC(=O)Nc1ccc(C(=O)COc2ccc(-c3nnco3)cc2)cc1
inactive: growth inhibition [1] -0.165% | growth inhibition [2] -0.795% | viability increase [3] 0.84% | viability [4] 88% | viability [5] 87% | inhibition [6] 0.965% | RAM network inhibition [7] 2.46%

CC(C)C12CN3CC(C(C)C)(CN(C1)C31C(=O)Nc3ccccc31)C2=O (stereo unspecified)
inactive: growth inhibition [1] -16.5% | growth inhibition [2] -17.8% | viability increase [3] -0.6% | viability [4] 90.3% | viability [5] 101% | inhibition [6] 1.05% | RAM network inhibition [7] 3.39%

CN(C)C(CNC(=O)c1cccs1)c1cccnc1 (stereo unspecified)
inactive: growth inhibition [1] -14.2% | growth inhibition [2] -20.4% | viability increase [3] -0.5% | viability [4] 105% | viability [5] 97.4% | inhibition [6] 3.75% | RAM network inhibition [7] 0.26%

COc1cccc(-c2cc(C(=O)Nn3cnnc3)c3ccccc3n2)c1
inactive: growth inhibition [1] -12.2% | growth inhibition [2] -11.8% | viability increase [3] -3.9% | viability [4] 92.5% | viability [5] 94.6% | inhibition [6] 1.52% | RAM network inhibition [7] 3.38%

O=C(c1cc2ccccn2n1)N1CCCC1
inactive: growth inhibition [1] -5.76% | growth inhibition [2] -2.7% | viability increase [3] -1.17% | viability [4] 103% | viability [5] 100% | inhibition [6] 1.79% | RAM network inhibition [7] 6.63%

Cc1ccc(S(=O)(=O)NCCCN2CCOCC2)c(C)c1
inactive: growth inhibition [1] -5.02% | growth inhibition [2] -7.8% | viability increase [3] -1.19% | viability [4] 96.8% | viability [5] 95.5% | inhibition [6] 2.29% | RAM network inhibition [7] 5.89%

O=C1N(O)C2(C=CCCC2)/C(=N\O)C12CCCCC2 (stereo unspecified)
inactive: growth inhibition [1] -11.1% | growth inhibition [2] -1.67% | viability increase [3] -2.64% | viability [4] 90.1% | viability [5] 100% | inhibition [6] -0.15% | RAM network inhibition [7] 1.27%

O=C(NCCCn1ccnc1)c1cccc(S(=O)(=O)Nc2ccccc2F)c1
inactive: growth inhibition [1] -13.9% | growth inhibition [2] -26.1% | viability increase [3] -0.61% | viability [4] 92.3% | viability [5] 92.8% | inhibition [6] 2.51% | RAM network inhibition [7] 5.99%

CCSc1nnc(NC(=O)CSc2nc3c(c(=O)n2CCOC)SC(C)C3)s1 (stereo unspecified)
inactive: growth inhibition [1] -5.35% | growth inhibition [2] -1.1% | viability increase [3] -2.95% | viability [4] 94.1% | viability [5] 94.4% | inhibition [6] 2.09% | RAM network inhibition [7] 7.38%

CCOC(=O)C1CCN(S(=O)(=O)c2ccc3[nH]c(=O)oc3c2)CC1
inactive: growth inhibition [1] -10% | growth inhibition [2] -5.23% | viability increase [3] -1.5% | viability [4] 97.8% | viability [5] 91.1% | inhibition [6] 0.515% | RAM network inhibition [7] 2.82%

COC(=O)c1[nH]c2cc(OC)ccc2c1NC(=O)c1ccc2c(c1)OCO2
inactive: growth inhibition [1] -9.79% | growth inhibition [2] -13.4% | viability increase [3] -3.43% | viability [4] 79.6% | viability [5] 81.2% | inhibition [6] 1.74% | RAM network inhibition [7] 1.04%

Cc1cc(C)c(NC(=O)C(C)(C)C)c(Cl)c1
inactive: growth inhibition [1] -6.4% | growth inhibition [2] 6.2% | viability increase [3] -0.89% | viability [4] 89.8% | viability [5] 86.2% | inhibition [6] 1.72% | RAM network inhibition [7] 1.23%

O=C(NCc1ccc2c(c1)OCO2)c1cnc2n(c1=O)CCS2
inactive: growth inhibition [1] -2.39% | growth inhibition [2] 4.35% | viability increase [3] -0.06% | viability [4] 95.9% | viability [5] 98% | inhibition [6] 1.17% | RAM network inhibition [7] 1.93%

CN(CCCC(=O)Nc1nccs1)S(=O)(=O)c1ccc(Cl)cc1
inactive: growth inhibition [1] -0.375% | growth inhibition [2] 0.355% | viability increase [3] -1.24% | viability [4] 110% | viability [5] 97.7% | inhibition [6] 1.51% | RAM network inhibition [7] 0.41%

Cc1ccccc1NC(=O)C1CC(Cl)=CCC1C(=O)O (stereo unspecified)
inactive: growth inhibition [1] -2.29% | growth inhibition [2] -0.385% | viability increase [3] -0.5% | viability [4] 101% | viability [5] 96.9% | inhibition [6] 1.52% | RAM network inhibition [7] 6.8%

N=c1c2c(n(Cc3ccc(F)cc3)c3c1CCC3)CCC2
inactive: growth inhibition [1] -12.2% | growth inhibition [2] -14.7% | viability increase [3] -0.55% | viability [4] 34.5% | viability [5] 38.9% | inhibition [6] 0.8% | RAM network inhibition [7] 0.77%

O=C(CCCOc1ccccc1)n1nnc2ccccc21
inactive: growth inhibition [1] -10.8% | growth inhibition [2] -9.88% | viability increase [3] -1.21% | viability [4] 98.9% | viability [5] 100% | inhibition [6] 0.75% | RAM network inhibition [7] 0.05%

COC(=O)C1=C(C)N(C)C(=O)NC1c1ccc(C)cc1 (stereo unspecified)
inactive: growth inhibition [1] 0.9% | growth inhibition [2] -13.4% | viability increase [3] 0.2% | viability [4] 105% | viability [5] 101% | inhibition [6] 2.69% | RAM network inhibition [7] -0.17%
